Laboratory results reported in ChEMBL document CHEMBL1124580, “Opioid agonist and antagonist activities of peripherally selective derivatives of naltrexamine and oxymorphamine” (J Med Chem, 1989).

Tests used:
[1] = species: Cavia porcellus; assay: Antagonistic activity against morphine in guinea pig ileal longitudinal muscle(GPI) preparation; assay type: functional, Muscle tissue
In short: (§1)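 Guinea pig ileal longitudinal muscle, electrically stimulated twitch. Antagonism measured against morphine. Ke = [antagonist]/(IC50 ratio − 1); the IC50 ratio is morphine IC50 with antagonist over its control IC50 in the same preparation. Values are means ± SE, with number of experiments.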

[2] = species: Cavia porcellus; assay: Maximum percent inhibition of electrically stimulated twitch in guinea pig ileal longitudinal muscle(GPI) preparation; assay type: functional; settings: Muscle tissue
In short: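 Guinea pig ileal longitudinal muscle, electrically stimulated. Maximum percent inhibition of the twitch determined at 1 μM. Values are means ± SE, with number of experiments.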

[3] = system: Mus musculus; assay: Peak antinociceptive potency of compound, 20 min after intracerebro ventricular administration into mice; assay type: functional
In short: (§2)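 Male Swiss–Webster mice, tail-flick antinociception. Compounds given icv, iv or po, with ED50 taken at peak effect. Some ED50s were estimated from two dose levels. Where drug was insufficient, an approximate range was based on one dose level.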

[4] = system: Mus musculus; assay: Peak antinociceptive potency of compound, 20 min after intravenous administration into mice; assay type: functional; in short: as §2
[5] = system: Mus musculus; assay: Peak antinociceptive potency of compound, 60 min after peroral administration into mice; assay type: functional; settings: po, 1 h; in short: as §2
[6] = (§3) Potency against opioid receptor relative to morphine; assay type: functional
In short: (§4)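 Guinea pig ileal longitudinal muscle, electrically stimulated twitch. Agonist potency taken as IC50 for twitch inhibition and as potency ratio relative to morphine (morphine = 1). Values are means ± SE, with number of experiments.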

[7] = biological target: T1, Opioid receptors; mu/kappa/delta (Homo sapiens, UniProt P41145+P41143+P35372); assay: Opioid receptor agonistic potency in guinea pig ileal longitudinal muscle(GPI) preparation; assay type: functional, Cavia porcellus; settings: target entry is the homologue from another species; in short: as §4
[8] = system: Mus musculus; assay: Peak antinociceptive potency of compound, 40 min after intravenous administration into mice; assay type: functional; in short: as §2
[9] = system: Mus musculus; assay: Peak antinociceptive potency of compound, 40 min after intracerebro ventricular administration into mice; assay type: functional; in short: as §2
[10] = biological target: T1, Opioid receptors; mu/kappa/delta; assay: as §3; assay type: functional; settings: Cavia porcellus; in short: as §4
[11] = system: Mus musculus; assay: Peak antinociceptive potency of compound, 40 min after intracerebro ventricular administration nto mice; assay type: functional; in short: as §2
[12] = species: Cavia porcellus; assay: Antagonistic activity against morphine in guinea pig ileal longitudinal muscle(GPI) preparation; Agonism was too strong to test for antagonism; assay type: functional; settings: Muscle tissue, filed as agonist; in short: as §1
[13] = system: Mus musculus; assay: Antagonistic potency, 60 min after intracerebro ventricular administration of compound (0.01n mol), in mice (tail flick assay); assay type: functional; settings: central, 1 h
In short: (§5)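 Male Swiss–Webster mice, tail-flick antinociception. Morphine given sc and tested 30 min after injection. Antagonist given icv (0.01 nmol), iv (18.3 μmol/kg) or po (91.7 μmol/kg), timed so both drugs were at peak (antagonist peaks 60, 90 and 120 min).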

[14] = system: Mus musculus; assay: Antagonistic potency, 90 min after […] administration of compound (18.3 u mol/kg), in mice (tail flick assay); assay type: functional; settings: 1.5 h; in short: as §5
[15] = system: Mus musculus; assay: Dose required to produce equivalent antagonism of morphine activity after peroral administration of compound; assay type: functional
In short: (§6)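 Mouse tail-flick assay against sc morphine. Antagonist dosed icv, iv or po. Equiactive dose calculated as the dose required to double the morphine ED50, [dose/(DR − 1)]. icv doses were also expressed per kg body weight.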

[16] = system: Mus musculus; assay: Peak effect of agonistic potency 10 min after intracerebro ventricular administration, in mice (acetic acid writhing assay); assay type: functional
In short: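 Mouse acetic acid writhing assay. Compound given icv or po. […] Expressed as nmol/mouse (icv) or […] (po).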

[17] = Antagonistic potency, 120 min after […] administration of compound (91.7 u mol/kg), in mice (tail flick assay); assay type: functional; in short: as §5
[18] = Antagonistic potency, 90 min after intravenous administration of compound (18.3 u mol/kg), in mice (tail flick assay); assay type: functional; in short: as §5
[19] = Antagonistic potency,60 min after intracerebro ventricular administration of compound ([…]), in mice (tail flick assay); assay type: functional; in short: as §5
[20] = system: Mus musculus; assay: Dose required to produce equivalent antagonism of morphine activity after intravenous administration of compound; assay type: functional; in short: as §6
[21] = system: Mus musculus; assay: Antagonistic potency, 120 min after […] administration of compound (91.7u mol/kg), in mice (tail flick assay); assay type: functional; settings: 2 h; in short: as §5

T1 sequence (P35372 whole entry, looked up): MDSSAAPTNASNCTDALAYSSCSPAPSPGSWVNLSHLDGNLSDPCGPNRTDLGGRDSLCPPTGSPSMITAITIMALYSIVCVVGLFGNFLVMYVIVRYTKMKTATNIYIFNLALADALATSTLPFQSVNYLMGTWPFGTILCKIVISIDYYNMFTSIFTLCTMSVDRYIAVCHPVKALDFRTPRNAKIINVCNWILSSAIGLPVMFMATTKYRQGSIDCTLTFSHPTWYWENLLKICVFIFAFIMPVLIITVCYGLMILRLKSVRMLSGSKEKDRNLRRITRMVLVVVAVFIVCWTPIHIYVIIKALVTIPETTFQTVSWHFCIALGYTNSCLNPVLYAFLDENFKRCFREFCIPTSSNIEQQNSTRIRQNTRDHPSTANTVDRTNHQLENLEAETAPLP
T1 sequence (P41143 whole entry, looked up): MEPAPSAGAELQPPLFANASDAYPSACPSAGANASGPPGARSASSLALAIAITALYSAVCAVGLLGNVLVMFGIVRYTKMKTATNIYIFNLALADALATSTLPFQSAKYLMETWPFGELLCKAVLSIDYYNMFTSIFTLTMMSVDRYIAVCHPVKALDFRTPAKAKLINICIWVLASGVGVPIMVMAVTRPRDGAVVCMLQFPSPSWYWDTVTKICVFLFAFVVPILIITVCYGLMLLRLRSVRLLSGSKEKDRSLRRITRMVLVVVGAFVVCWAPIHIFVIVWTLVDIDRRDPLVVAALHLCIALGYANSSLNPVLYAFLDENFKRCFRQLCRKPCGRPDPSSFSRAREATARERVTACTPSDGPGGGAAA
T1 sequence (P41145 whole entry, looked up): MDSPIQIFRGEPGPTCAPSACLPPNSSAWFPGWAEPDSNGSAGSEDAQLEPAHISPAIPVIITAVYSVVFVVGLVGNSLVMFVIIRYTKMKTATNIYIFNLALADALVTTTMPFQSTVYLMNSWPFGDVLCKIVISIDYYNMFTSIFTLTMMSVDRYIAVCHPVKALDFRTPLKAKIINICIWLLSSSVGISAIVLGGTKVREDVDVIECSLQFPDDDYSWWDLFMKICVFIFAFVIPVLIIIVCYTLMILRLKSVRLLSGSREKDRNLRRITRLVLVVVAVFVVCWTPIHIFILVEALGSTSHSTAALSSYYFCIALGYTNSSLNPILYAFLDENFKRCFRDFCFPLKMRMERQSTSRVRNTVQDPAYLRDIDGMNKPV

Q: With O=C(O)CNC1CC[C@@]2(O)[C@H]3Cc4ccc(O)c5c4[C@@]2(CCN3CC2CC2)[C@H]1O5 (some centres not stated) as the compound, how does the Ke [1] read?
A: Its Ke is 24.4 nM.

Q: And the IC50 [2]?
A: Its IC50 is 37 nM.

Q: Which results are given for CN1CC[C@]23c4c5ccc(O)c4O[C@H]2C(NC(=O)/C=C\C(=O)O)CC[C@@]3(O)[C@H]1C5 (some centres not stated)?
A: ED50 [3]: 0.17 nM mouse-1; ED50 [4]: 11 µmol/kg; ED50 [5]: 20 µmol/kg; Ratio [6]: 2.6; IC50 [7]: 39 nM

Q: For CN1CC[C@]23c4c5ccc(O)c4O[C@H]2C(NC(=O)C(N)CC(=O)O)CC[C@@]3(O)[C@H]1C5 (some centres not stated), which ED50 [3] is on record?
A: The ED50 was 1110.44 nM mouse-1.

Q: What about the ED50 [8] of the same compound?
A: The ED50 was less than 20 µmol/kg.

Q: And the Ratio [6]?
A: Its Ratio is 6.1.

Q: What about the IC50 [7] of the same compound?
A: Its IC50 is 31 nM.

Q: For CN1CC[C@]23c4c5ccc(O)c4O[C@H]2C(NC(=O)COCC(=O)O)CC[C@@]3(O)[C@H]1C5 (some centres not stated), which ED50 [9] is on record?
A: Its ED50 is 0.25 nM mouse-1.

Q: And the ED50 [8]?
A: The ED50 was less than 20 µmol/kg.

Q: And the ED50 [5]?
A: The ED50 was greater than 25 µmol/kg.

Q: And the Ratio [10]?
A: Its Ratio is 3.1.

Q: What about the IC50 [7] of the same compound?
A: The IC50 was 27 nM.

Q: Which results are given for CN1CC[C@]23c4c5ccc(O)c4O[C@H]2C(NC(=O)CCC(=O)O)CC[C@@]3(O)[C@H]1C5 (some centres not stated)?
A: ED50 [11]: 0.27 nM mouse-1; ED50 [8]: 9.8 µmol/kg; ED50 [5]: 30.3 µmol/kg; Ratio [6]: 1.6; IC50 [7]: 144 nM

Q: Which Ke [1] does the source give for O=C(O)CCC(=O)NC1CC[C@@]2(O)[C@H]3Cc4ccc(O)c5c4[C@@]2(CCN3CC2CC2)[C@H]1O5 (some centres not stated) here?
A: Its Ke is 24.8 nM.

Q: What about the IC50 [2] of the same compound?
A: Its IC50 is 56 nM.

Q: For O=C(O)COCC(=O)NC1CC[C@@]2(O)[C@H]3Cc4ccc(O)c5c4[C@@]2(CCN3CC2CC2)[C@H]1O5 (some centres not stated), which Ke [1] is on record?
A: Its Ke is 6.2 nM.

Q: What about the IC50 [2] of the same compound?
A: Its IC50 is 38 nM.

Q: With NC(CC(=O)O)C(=O)NC1CC[C@@]2(O)[C@H]3Cc4ccc(O)c5c4[C@@]2(CCN3CC2CC2)[C@H]1O5 (some centres not stated) as the compound, how does the Ke [12] read?
A: The Ke was “Agonism was too strong to test for antagonism”.

Q: What about the ED50 [13] of the same compound?
A: The ED50 was 58 µmol/kg.

Q: What about the ED50 [14] of the same compound?
A: Its ED50 is 168 µmol/kg.

Q: What about the Dose [15] of the same compound?
A: The Dose was 45.85 µM/kg.

Q: What about the ED50 [16] of the same compound?
A: The ED50 was 0.024 nM mouse-1.

Q: And the Dose ratio [17]?
A: Its Dose ratio is 3.

Q: What about the Dose ratio [18] of the same compound?
A: The Dose ratio was 12.2.

Q: And the Dose ratio [19]?
A: Its Dose ratio is 4.2.

Q: And the IC50 [2]?
A: Its IC50 is 7.4 nM.

Q: What about the Dose [20] of the same compound?
A: The Dose was 1.63 µM/kg.

Q: What about the ED50 [21] of the same compound?
A: Its ED50 is 41.4 µmol/kg.

Q: Which Ke [1] does the source give for O=C(O)/C=C/C(=O)NC1CC[C@@]2(O)[C@H]3Cc4ccc(O)c5c4[C@@]2(CCN3CC2CC2)[C@H]1O5 (some centres not stated) here?
A: The Ke was 8.4 nM.

Q: What about the IC50 [2] of the same compound?
A: Its IC50 is 6 nM.

Q: Which Ratio [6] does the source give for CN1CC[C@]23c4c5ccc(O)c4O[C@H]2C(NC(=O)/C=C/C(=O)O)CC[C@@]3(O)[C@H]1C5 (some centres not stated) here?
A: The Ratio was 1.5.

Q: What about the IC50 [7] of the same compound?
A: The IC50 was 130 nM.

Q: Which results are given for O=C(O)CCCC(=O)NC1CC[C@@]2(O)[C@H]3Cc4ccc(O)c5c4[C@@]2(CCN3CC2CC2)[C@H]1O5 (some centres not stated)?
A: Ke [1]: 28 nM; IC50 [2]: 41 nM
